This is an account of results in ChEMBL document CHEMBL1127365, “Self-immolative prodrugs: candidates for antibody-directed enzyme prodrug therapy in conjunction with a nitroreductase enzyme” (J Med Chem, 1994).

The subject of data set [1] is V79. Description: (§1) Tested for the effect of enzyme activation on the cytotoxicity at 1 uM when incubated with chinese hamster V79 cells. The format is functional. Particulars: Cricetulus griseus, read-out: Survival.
Data set [2] relates to V79. Description: (§2) Tested for the effect of enzyme activation on the cytotoxicity at 1 uM when incubated with chinese hamster V79 cells in presence of NADH. The format is functional. Particulars: Cricetulus griseus, read-out: Survival. The procedure, abridged: (§3)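 Chinese hamster V79 cells (2 × 10^5/mL) in PBS were exposed to the test agent plus NADH (500 μM), without enzyme, for 2 h at 37 °C. Cells were then harvested and assayed for colony-forming ability, reported as % survival. The supernatant was assayed by HPLC for remaining prodrug.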

Data set [3] relates to V79. Description: (§4) Tested for the effect of enzyme activation on the cytotoxicity at 1 uM when incubated with chinese hamster V79 cells in presence of NADH and nitroreductase enzyme. The format is functional. To be noted: Cricetulus griseus, read-out: Survival. The procedure, abridged:
(§5)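 Chinese hamster V79 cells (2 × 10^5/mL) in PBS were exposed to the test agent with NADH (500 μM) and E. coli B nitroreductase (10 μg/mL) for 2 h at 37 °C. Cells were then harvested and assayed for colony-forming ability, reported as % survival. The supernatant was assayed by HPLC for remaining prodrug, giving % prodrug reduction.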

For data set [4], the system named is V79. Described as §1. The format is functional, Cricetulus griseus.
Data set [5] concerns V79. The data set is described as §2. The format is functional, Cricetulus griseus.
Data set [6] has as its system V79. Described as §4. Type of data set: functional, Cricetulus griseus. The procedure, abridged: as §5
The subject of data set [7] is V79. Kind of data set: (§6) Tested for the effect of enzyme activation on the cytotoxicity at 10 uM when incubated with chinese hamster V79 cells in presence of NADH. To be noted: Cricetulus griseus, read-out: Survival. Type of data set: functional. The procedure, abridged: as §3
For data set [8], the system named is V79. Description: (§7) Tested for the effect of enzyme activation on the cytotoxicity at 10 uM when incubated with chinese hamster V79 cells. To be noted: Cricetulus griseus, read-out: Survival. The format is functional. The procedure, abridged:
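Chinese hamster V79 cells (2 × 10^5/mL) in PBS were exposed to the test agent alone, without NADH or NR, for 2 h at 37 °C. Cells were then harvested and assayed for colony-forming ability, reported as % survival. The supernatant was checked by HPLC for remaining prodrug.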

Data set [9] concerns V79. Described as §2. The format is functional, Cricetulus griseus. In a few lines:
as §3
This is another data set of the same source.

Data set [10] deals with V79. Kind of data set: (§8) Tested for the effect of enzyme activation on the cytotoxicity at 10 uM when incubated with chinese hamster V79 cells in presence of NADH and nitroreductase enzyme. Type of data set: functional, Cricetulus griseus. In a few lines:
as §5

Data set [11] has as its system V79. The description is as §6. Type of data set: functional, Cricetulus griseus. The procedure, abridged:
as §3

Data set [12] relates to V79. Described as §7. Type of data set: functional, Cricetulus griseus.
Data set [13] concerns V79. The description is as §8. Type of data set: functional. To be noted: Cricetulus griseus, read-out: Survival. The procedure, abridged:
as §5

Data set [14] has as its system Mus musculus. Description: Tested in vivo toxicity in mouse at dose 1 mg/kg when administered intraperitoneally on day 2. The format is organism-based. Also on record: dose 1 mg/kg, route intraperitoneal. To be noted: ip. The procedure, abridged:
(§9)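 Balb C mice (20-25 g), groups of 3, fed rodent diet and water ad libitum. Single ip injection in arachis oil at 1, 5, 10 or 100 mg/kg. Untreated and arachis-oil-only groups served as controls. Body weight recorded as % of day 0 on days 2, 3, 7 and 9.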

The test system of data set [15] is Mus musculus. Description: Tested in vivo toxicity in mouse at dose 1 mg/kg when administered intraperitoneally on day 9. The format is organism-based. Details: dose 1 mg/kg, route intraperitoneal. To be noted: ip. The procedure, abridged:
as §9

Data set [16] concerns Mus musculus. Kind of data set: Tested in vivo toxicity in mouse at dose 1 mg/kg when administered intraperitoneally on day 3. Particulars: ip. Also on record: dose 1 mg/kg, route intraperitoneal. Type of data set: organism-based. In a few lines: as §9
Data set [17] deals with Mus musculus. Description: Tested in vivo toxicity in mouse at dose 1 mg/kg when administered intraperitoneally on day 7. Type of data set: organism-based. Details: dose 1 mg/kg, route intraperitoneal. Particulars: ip. In a few lines:
as §9

The subject of data set [18] is V79. Description: (§10) Tested for the effect of enzyme activation on the cytotoxicity at 50 uM when incubated with chinese hamster V79 cells in presence of NADH. Type of data set: functional, Cricetulus griseus. In a few lines:
as §3

Data set [19] has as its system V79. Kind of data set: (§11) Tested for the effect of enzyme activation on the cytotoxicity at 50 uM when incubated with chinese hamster V79 cells in presence of NADH and nitroreductase enzyme. The format is functional, Cricetulus griseus. The procedure, abridged: as §5
Data set [20] relates to V79. Description: (§12) Tested for the effect of enzyme activation on the cytotoxicity at 50 uM when incubated with chinese hamster V79 cells. The format is functional, Cricetulus griseus.
In data set [21] the test system is V79. The data set is described as §11. The format is functional. Particulars: Cricetulus griseus, read-out: Survival. The procedure, abridged:
as §5

Data set [22] relates to V79. Described as §10. The format is functional. Particulars: Cricetulus griseus, read-out: Survival. The procedure, abridged:
as §3

In data set [23] the test system is V79. The description is as §12. The format is functional. To be noted: Cricetulus griseus, read-out: Survival.
The test system of data set [24] is Mus musculus. Kind of data set: In vivo toxicity in mouse at dose 10 mg/kg when administered intraperitoneally on day 7. The format is organism-based. Details: dose 10 mg/kg, route intraperitoneal. To be noted: ip. In a few lines: (§13)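 Balb C mice (20-25 g), groups of 3, single ip injection in arachis oil; doses 1, 5, 10 or 100 mg/kg. Untreated and arachis-oil-only groups served as controls. Mice were fed rodent diet and water ad libitum. Body weight was recorded as % of day 0 on days 2, 3, 7 and 9, and deaths were noted.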

Data set [25] concerns Mus musculus. Description: In vivo toxicity in mouse at dose 100 mg/kg when administered intraperitoneally on day 3. The format is organism-based. Details: dose 100 mg/kg, route intraperitoneal. To be noted: ip. In a few lines:
as §13

The test system of data set [26] is Mus musculus. Description: In vivo toxicity in mouse at dose 100 mg/kg when administered intraperitoneally on day 7. Details: dose 100 mg/kg, route intraperitoneal. Particulars: ip. The format is organism-based. In a few lines: as §13
The test system of data set [27] is Mus musculus. Kind of data set: In vivo toxicity in mouse at dose 10 mg/kg when administered intraperitoneally on day 3. The format is organism-based. Also on record: dose 10 mg/kg, route intraperitoneal. Particulars: ip. In a few lines:
as §13

Data set [28] has as its system Mus musculus. Description: In vivo toxicity in mouse at dose 10 mg/kg when administered intraperitoneally on day 9. To be noted: ip. Type of data set: organism-based. Also on record: dose 10 mg/kg, route intraperitoneal. In a few lines:
as §13

For data set [29], the system named is Mus musculus. Kind of data set: In vivo toxicity in mouse at dose 1 mg/kg when administered intraperitoneally on day 9. Type of data set: organism-based. Also on record: dose 1 mg/kg, route intraperitoneal. To be noted: ip. The procedure, abridged:
as §13

Data set [30] relates to Mus musculus. Description: In vivo toxicity in mouse at dose 1 mg/kg when administered intraperitoneally on day 3. The format is organism-based. Also on record: dose 1 mg/kg, route intraperitoneal. To be noted: ip. The procedure, abridged: as §13
Data set [31] deals with Mus musculus. Kind of data set: In vivo toxicity in mouse at dose 100 mg/kg when administered intraperitoneally on day 9. Type of data set: organism-based. Details: dose 100 mg/kg, route intraperitoneal. To be noted: ip. In a few lines:
as §13

The subject of data set [32] is Mus musculus. Kind of data set: In vivo toxicity in mouse at dose 1 mg/kg when administered intraperitoneally on day 7. The format is organism-based. Also on record: dose 1 mg/kg, route intraperitoneal. To be noted: ip. The procedure, abridged: as §13
In data set [33] the test system is Mus musculus. Description: In vivo toxicity in mouse at dose 100 mg/kg when administered intraperitoneally on day 2. Type of data set: organism-based. Details: dose 100 mg/kg, route intraperitoneal. To be noted: ip. The procedure, abridged:
as §13

Data set [34] deals with Mus musculus. Description: In vivo toxicity in mouse at dose 10 mg/kg when administered intraperitoneally on day 2. The format is organism-based. Also on record: dose 10 mg/kg, route intraperitoneal. To be noted: ip. In a few lines:
as §13

The test system of data set [35] is Mus musculus. Description: In vivo toxicity in mouse at dose 1 mg/kg when administered intraperitoneally on day 2. The format is organism-based. Also on record: dose 1 mg/kg, route intraperitoneal. Particulars: ip. The procedure, abridged: as §13

Some results are limits rather than exact numbers.

Regarding `COC12C(COC(N)=O)C3=C(C(O)=C(C)C(=N)C3=O)N1CC1C2N1C(=O)OCc1ccc([N+](=O)[O-])cc1` (stereo unspecified), the viability at 1 µM in the data set on V79 [1] was found to be 76.7%; in the data set on V79 [2], 70.8%; in the data set with V79 [3] it was 25.4%. Further, the Prodrug reduction in the data set with V79 [4] is 0%; in the data set with V79 [5], 0%; in the data set with V79 [6], 91%.
Regarding `Cc1c2oc3c(C)ccc(C(=O)N[C@@H]4C(=O)N[C@H](C(C)C)C(=O)N5CCC[C@H]5C(=O)N(C)CC(=O)N(C)[C@@H](C(C)C)C(=O)O[C@@H]4C)c3nc-2c(C(=O)N[C@@H]2C(=O)N[C@H](C(C)C)C(=O)N3CCC[C@H]3C(=O)N(C)CC(=O)N(C)[C@@H](C(C)C)C(=O)O[C@@H]2C)c(NC(=O)OCc2ccc([N+](=O)[O-])cc2)c1=O` [listing 1 of 2 here], the viability at 10 µM was 44.6% in the data set with V79 [7], 39.3% with V79 [8] and less than 0.001% with V79 [13]. Besides, the Prodrug reduction is 0% in the data set with V79 [9]; 93% in the data set on V79 [10]; 0% with V79 [11]; 0% in the data set with V79 [4]; 0% in the data set on V79 [12]; 90.5% with V79 [6]. Moreover, the results for the viability at 1 µM in the data set on V79 [1], with V79 [2] and in the data set on V79 [3] were 98.3%, 102% and 27.4%, respectively.
For the molecule `Cc1c2oc3c(C)ccc(C(=O)N[C@@H]4C(=O)N[C@H](C(C)C)C(=O)N5CCC[C@H]5C(=O)N(C)CC(=O)N(C)[C@@H](C(C)C)C(=O)O[C@@H]4C)c3nc-2c(C(=O)N[C@@H]2C(=O)N[C@H](C(C)C)C(=O)N3CCC[C@H]3C(=O)N(C)CC(=O)N(C)[C@@H](C(C)C)C(=O)O[C@@H]2C)c(N)c1=O` (stereo in doubt) [DACTINOMYCIN], the Weight in the data set on Mus musculus [14] is reported as 98.6%; with Mus musculus [15], 103%; in the data set on Mus musculus [16], 95%; in the data set with Mus musculus [17] it was 101.6%.
With `O=C(OCc1ccc([N+](=O)[O-])cc1)Oc1ccc(N(CCCl)CCCl)cc1`, the viability at 10 µM in the data set with V79 [7] stood at 45.8%; in the data set with V79 [8] it was 56.4%; in the data set with V79 [13], 43.3%. For the same molecule, the values for the Prodrug reduction with V79 [10], in the data set on V79 [11] and in the data set on V79 [12] were 86%, 0% and 0%, respectively.
On to `O=C(Nc1ccc(N(CCCl)CCCl)cc1)OCc1ccc([N+](=O)[O-])cc1`, for which the Prodrug reduction in the data set with V79 [18] was found to be 0%; in the data set on V79 [19], 30%; with V79 [20] it was 0%. In addition, the viability at 50 µM is less than 0.001% in the data set with V79 [21], 34.1% with V79 [22] and 27.1% in the data set on V79 [23].
On to `Cc1c2oc3c(C)ccc(C(=O)N[C@@H]4C(=O)N[C@H](C(C)C)C(=O)N5CCC[C@H]5C(=O)N(C)CC(=O)N(C)[C@@H](C(C)C)C(=O)O[C@@H]4C)c3nc-2c(C(=O)N[C@@H]2C(=O)N[C@H](C(C)C)C(=O)N3CCC[C@H]3C(=O)N(C)CC(=O)N(C)[C@@H](C(C)C)C(=O)O[C@@H]2C)c(NC(=O)OCc2ccc([N+](=O)[O-])cc2)c1=O` [listing 2 of 2 here], for which the Weight in the data set on Mus musculus [24] came to 108%; with Mus musculus [25], 95.6%; in the data set with Mus musculus [26], 95%; in the data set with Mus musculus [27], 105%; with Mus musculus [28] it was 110%; in the data set with Mus musculus [29] it was 103%. Further, the Weight was 101% with Mus musculus [30]; 96% in the data set on Mus musculus [31]; 101% in the data set with Mus musculus [32]; 96.4% with Mus musculus [33]; 109% with Mus musculus [34]; 102% in the data set with Mus musculus [35].
